Experimental data from different studies.
Each line is one published result; the experiments were not run side by side.
Target: Beta-secretase 1 (BACE1, Homo sapiens, UniProt P56817)
Action: inhibitor

| Compound | read-out | method | pH | IC50 [µM] |
| --- | --- | --- | --- | --- |
| CC1(c2ccccc2)COCC(N)=N1 (stereo not drawn) | enzyme activity | FRET | pH 5 | 200 |
| CC[C@H](C[C@H](O)[C@@H](N)COc1ccc(-c2ccc(F)cc2)c(OCCCOC)c1)C(=O)N[C@H](C(=O)NCc1ccc(Cl)cc1)[C@@H](C)CC | enzyme activity | – | pH 4.5 | 1.1 |
| Cc1cc2cc(c1)C(=O)N[C@H]([C@H](O)CN(Cc1cccc(C(C)C)c1)C(=O)OC(C)(C)C)CCC/C=C/CCCC2=O | enzyme activity in cells | – | – | > 10 |
| CC(C)=CCc1c(O)cc(O)c2c(=O)c(-c3ccc(O)cc3)coc12 | enzyme activity | – | – | 27 |
| CC[C@H](C)[C@H](NC(=O)[C@@H](C[C@H](O)[C@@H](N)COc1ccc(-c2ccc(F)cc2)c(OCCCOC)c1)C(C)C)C(=O)NCc1ccc(Cl)cc1 | enzyme activity | – | pH 4.5 | 0.81 |
| C=C(C)[C@@H]1CCC(C)=C[C@H]1c1c(O)cc2occ(-c3ccc(O)cc3)c(=O)c2c1O (relative stereo) | enzyme activity | – | – | > 200 |
| [H]/N=C1\N[C@](C)(c2cccc(Nc3cnc(C4CC4)nc3)c2Cl)CC(=O)N1[C@H]1CCO[C@@H](C)C1 | enzyme activity | FRET | – | > 10 |
| COc1ccc2c(c1)OC1Oc3cc(O)cc(O)c3C(=O)C21O (stereo not drawn) | enzyme activity | – | – | 139 |
| CN(C)c1nc(N2CCCC2)nc2ccccc12 | enzyme activity | FRET | pH 5 | 500 |
